Reference: ChEMBL document CHEMBL2424657, “Identification of the KDM2/7 histone lysine demethylase subfamily inhibitor and its antiproliferative activity” (J Med Chem, 2013)

Experiments:
HeLa [1] = experiment: Cell cycle arrest in human HeLa cells assessed as increase in G0/G1 phase after 24 hrs by FACS analysis; type: functional, cell-based
Outline: (§1)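 HeLa or KYSE150 cells (5×10^5) were exposed for 24 h to 10 or 100 μM in RPMI 1640 with 10% FBS, then trypsinized. Cells were fixed in ice-cold 70% ethanol, PBS-washed and stained with propidium iodide (10 μg/mL) plus RNase A (0.2 mg/mL) for 30 min at 25 °C. Phase distribution was read by flow cytometry.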

HeLa [2] = experiment: Cell cycle arrest in human HeLa cells assessed as reduction in G2/M phase after 24 hrs by FACS analysis; type: functional, cell-based; outline: as §1
[3] = Cell cycle arrest in human KYSE-150 cells assessed as increase in G0/G1 phase after 24 hrs by FACS analysis; type: functional, cell-based; outline: as §1
[4] = Cell cycle arrest in human KYSE-150 cells assessed as reduction in G2/M phase after 24 hrs by FACS analysis; type: functional, cell-based; outline: as §1
[5] = target: Lysine-specific demethylase 7A/7B (Mus musculus) (UniProt Q3UWM4+Q80TJ7); experiment: Inhibition of KDM7A/7B in mouse N2a cells assessed as H3K27me2 level after 24 hrs by Western blot analysis; type: cell-based
Lysine-specific demethylase 7A/7B (Mus musculus), sequence (Q3UWM4 whole entry, looked up): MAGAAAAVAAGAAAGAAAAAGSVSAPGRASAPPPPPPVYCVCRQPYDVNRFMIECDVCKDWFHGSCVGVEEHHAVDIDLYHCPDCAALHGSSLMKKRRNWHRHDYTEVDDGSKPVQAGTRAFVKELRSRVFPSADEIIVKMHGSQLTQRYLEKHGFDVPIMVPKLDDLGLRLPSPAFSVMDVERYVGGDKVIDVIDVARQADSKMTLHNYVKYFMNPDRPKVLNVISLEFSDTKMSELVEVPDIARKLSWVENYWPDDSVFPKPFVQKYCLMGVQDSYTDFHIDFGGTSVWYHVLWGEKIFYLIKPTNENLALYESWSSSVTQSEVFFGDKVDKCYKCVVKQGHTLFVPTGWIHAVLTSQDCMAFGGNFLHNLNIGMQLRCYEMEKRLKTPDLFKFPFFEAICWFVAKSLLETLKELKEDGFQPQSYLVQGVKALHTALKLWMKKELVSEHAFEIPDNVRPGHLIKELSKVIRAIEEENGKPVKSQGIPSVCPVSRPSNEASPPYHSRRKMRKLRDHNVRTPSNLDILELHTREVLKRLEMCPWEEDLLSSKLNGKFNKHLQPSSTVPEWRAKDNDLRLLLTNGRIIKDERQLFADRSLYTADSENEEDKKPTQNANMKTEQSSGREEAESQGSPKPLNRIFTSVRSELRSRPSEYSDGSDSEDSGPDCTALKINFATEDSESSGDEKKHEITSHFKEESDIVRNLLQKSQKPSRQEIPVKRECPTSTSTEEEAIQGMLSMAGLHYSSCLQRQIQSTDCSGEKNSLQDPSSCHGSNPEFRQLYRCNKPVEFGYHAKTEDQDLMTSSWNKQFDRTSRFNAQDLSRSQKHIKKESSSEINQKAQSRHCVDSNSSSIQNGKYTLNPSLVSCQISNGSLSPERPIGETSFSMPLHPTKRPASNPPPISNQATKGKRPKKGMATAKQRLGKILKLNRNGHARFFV
Lysine-specific demethylase 7A/7B (Mus musculus), sequence (Q80TJ7 whole entry, looked up): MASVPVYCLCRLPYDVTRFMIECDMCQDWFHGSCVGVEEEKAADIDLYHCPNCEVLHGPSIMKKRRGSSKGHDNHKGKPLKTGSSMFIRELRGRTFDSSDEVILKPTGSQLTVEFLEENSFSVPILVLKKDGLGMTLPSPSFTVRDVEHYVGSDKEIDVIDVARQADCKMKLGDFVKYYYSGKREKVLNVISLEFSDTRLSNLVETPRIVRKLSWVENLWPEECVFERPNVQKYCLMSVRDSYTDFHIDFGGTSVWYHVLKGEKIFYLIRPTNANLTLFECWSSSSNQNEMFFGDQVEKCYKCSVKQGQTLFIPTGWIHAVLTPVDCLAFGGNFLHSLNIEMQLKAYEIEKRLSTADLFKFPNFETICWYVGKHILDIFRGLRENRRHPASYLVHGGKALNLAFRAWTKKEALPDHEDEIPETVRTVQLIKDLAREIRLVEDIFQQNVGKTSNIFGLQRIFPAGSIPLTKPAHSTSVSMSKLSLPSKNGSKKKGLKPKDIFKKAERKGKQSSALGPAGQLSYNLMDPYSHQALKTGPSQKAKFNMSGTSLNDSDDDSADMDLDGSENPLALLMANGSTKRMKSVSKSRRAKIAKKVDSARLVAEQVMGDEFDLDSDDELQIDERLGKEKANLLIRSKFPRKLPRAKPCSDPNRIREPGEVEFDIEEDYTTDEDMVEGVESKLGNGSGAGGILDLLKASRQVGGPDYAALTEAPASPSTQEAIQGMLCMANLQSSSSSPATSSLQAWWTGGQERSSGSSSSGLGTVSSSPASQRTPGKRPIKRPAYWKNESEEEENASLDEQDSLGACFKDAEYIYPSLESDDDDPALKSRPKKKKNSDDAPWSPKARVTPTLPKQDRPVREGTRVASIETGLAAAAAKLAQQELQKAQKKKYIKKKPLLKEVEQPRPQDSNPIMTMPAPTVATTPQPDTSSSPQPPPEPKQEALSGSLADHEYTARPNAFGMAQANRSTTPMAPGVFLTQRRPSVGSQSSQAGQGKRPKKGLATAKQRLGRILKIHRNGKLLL
Outline: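 Cells (5×10^5) were treated for 24 h in OPTI-MEM and lysed in SDS buffer. Equal protein amounts, set by Bradford assay, were resolved on 4–20% SDS-PAGE and blotted. Blots were probed with anti-H3K27me2 (1:1000) and anti-H3 (1:100000) as loading reference, detected with an HRP secondary antibody, and visualized by ECL.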

[6] = target: Lysine-specific demethylase 6A (Homo sapiens, UniProt O15550); experiment: Inhibition of human recombinant KDM6A after 120 mins
Lysine-specific demethylase 6A, sequence (O15550 whole entry): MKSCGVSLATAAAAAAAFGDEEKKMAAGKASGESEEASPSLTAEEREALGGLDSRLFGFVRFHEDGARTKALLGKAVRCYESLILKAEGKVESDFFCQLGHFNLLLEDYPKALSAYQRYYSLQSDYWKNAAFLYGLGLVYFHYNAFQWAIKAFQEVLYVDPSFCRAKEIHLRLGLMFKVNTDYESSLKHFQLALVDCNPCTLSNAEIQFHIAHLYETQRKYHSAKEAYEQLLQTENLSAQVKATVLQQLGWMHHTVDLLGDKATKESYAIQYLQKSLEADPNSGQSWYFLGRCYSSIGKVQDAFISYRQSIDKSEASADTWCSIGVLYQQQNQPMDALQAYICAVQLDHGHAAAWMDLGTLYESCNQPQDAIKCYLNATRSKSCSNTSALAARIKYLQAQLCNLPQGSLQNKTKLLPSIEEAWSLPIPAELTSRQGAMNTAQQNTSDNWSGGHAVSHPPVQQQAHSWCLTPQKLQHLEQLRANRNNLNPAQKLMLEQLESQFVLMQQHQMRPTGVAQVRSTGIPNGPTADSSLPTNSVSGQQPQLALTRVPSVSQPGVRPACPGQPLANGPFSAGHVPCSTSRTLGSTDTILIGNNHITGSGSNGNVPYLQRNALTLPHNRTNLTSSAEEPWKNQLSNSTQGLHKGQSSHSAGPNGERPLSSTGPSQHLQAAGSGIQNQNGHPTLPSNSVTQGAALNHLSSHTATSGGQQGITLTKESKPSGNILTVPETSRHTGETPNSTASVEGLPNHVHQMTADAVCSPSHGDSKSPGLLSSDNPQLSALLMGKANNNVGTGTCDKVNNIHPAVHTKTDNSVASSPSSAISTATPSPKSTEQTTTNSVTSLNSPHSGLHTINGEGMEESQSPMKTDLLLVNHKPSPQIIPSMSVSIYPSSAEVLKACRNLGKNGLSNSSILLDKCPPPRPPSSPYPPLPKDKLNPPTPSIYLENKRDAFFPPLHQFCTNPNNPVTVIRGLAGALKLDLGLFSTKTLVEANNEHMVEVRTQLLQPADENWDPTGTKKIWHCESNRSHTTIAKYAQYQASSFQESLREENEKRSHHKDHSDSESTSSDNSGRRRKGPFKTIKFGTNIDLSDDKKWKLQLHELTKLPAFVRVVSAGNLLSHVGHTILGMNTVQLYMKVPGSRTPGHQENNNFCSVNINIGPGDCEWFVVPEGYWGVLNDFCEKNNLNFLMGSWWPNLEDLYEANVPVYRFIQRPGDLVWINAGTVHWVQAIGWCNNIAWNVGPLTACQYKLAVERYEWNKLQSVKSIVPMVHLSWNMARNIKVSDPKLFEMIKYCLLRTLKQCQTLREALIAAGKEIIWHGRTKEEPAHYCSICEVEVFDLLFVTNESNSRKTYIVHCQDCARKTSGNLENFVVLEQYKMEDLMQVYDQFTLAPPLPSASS

inhibition [5]: Dose-dependent effect | IC50 [6]: > 100 µM
SMILES: O=C(O)CCN(O)C(=O)CCCCCCCCC1CC1
Activity (HeLa [1]): Dose-dependent effect | Activity (HeLa [2]): Dose-dependent effect | Activity [3]: Dose-dependent effect | Activity [4]: Dose-dependent effect
